Source: ChEMBL document CHEMBL1147853, “Synthesis and anti-HIV studies of 2-adamantyl-substituted thiazolidin-4-ones” (Eur J Med Chem, 2007)
Active and inactive are the calls of the source. The rule behind the calls is not given here.

Tests used:
[1] = Selectivity index, ratio of CC50 for CEM cells to EC50 for HIV1 infected CEM cells; assay type: functional, CCRF-CEM
Influenza A virus = assay: Antiviral activity against influenza virus H3N2 in MDCK cells; assay type: functional, organism-based
[2] = test system: Human immunodeficiency virus 2; assay: Antiviral activity against HIV2 ROD in CEM cells; assay type: functional, organism-based; details: Human immunodeficiency virus 2, ROD, CCRF-CEM
How it was run: (§1)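 CEM cells at 4×10^4 cells/mL infected with virus at ~100 CCID50 per mL of cell suspension, then mixed 1:1 with serial dilutions of compound. After four days, giant cell formation was scored microscopically.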

[3] = biological target: T1, Human immunodeficiency virus type 1 reverse transcriptase (Human immunodeficiency virus 1, UniProt Q72547); assay: Inhibition of HIV1 reverse transcriptase using Poly rA.dT template
How it was run: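 Recombinant HIV-1(IIIB) RT was assayed in 50 mM Tris-HCl pH 7.8 with 5 mM DTT, 300 mM glutathione, 500 µM EDTA, 150 mM KCl, 5 mM MgCl2, BSA and 0.06% Triton X-100. Template/primer was poly(A).oligo(dT) at 0.1 mM with [3H]dTTP at 0.6 µM. Reactions ran 30 min at 37 °C, followed by TCA precipitation and radioactivity counting.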

[4] = biological target: T1, Human immunodeficiency virus type 1 reverse transcriptase; assay: Inhibition of HIV1 reverse transcriptase using Poly rC.dG template
[5] = Cytotoxicity against CEM cells; assay type: cell-based; details: human, CEM (CCRF-CEM) cells
How it was run: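 CEM cells were plated at 300,000–500,000 cells/mL with an equal volume of compound dilutions and incubated 3 days at 37 °C. Cell number was counted with a Coulter counter.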

[6] = test system: Human immunodeficiency virus 1; assay: Antiviral activity against HIV1 3B in CEM cells; assay type: functional, organism-based; details: Human immunodeficiency virus 1, 3B, CCRF-CEM; how it was run: as §1
[7] = test system: Human immunodeficiency virus 1; assay: Antiviral activity against HIV1 3B with reverse transcriptase Lys103 Asn mutation; assay type: functional, organism-based; details: Human immunodeficiency virus 1, 3B
How it was run: (§2)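 CEM cells at 4×10^4 cells/mL were infected with HIV-1(III_B) strains carrying NNRTI-type RT mutations, at ~100 CCID₅₀ per mL of cell suspension. Infected cells were mixed 1:1 with serial compound dilutions. Giant cell formation was scored microscopically after four days. EC₅₀ is the concentration inhibiting virus-induced cytopathicity by 50%.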

[8] = test system: Human immunodeficiency virus 1; assay: Antiviral activity against HIV1 3B with reverse transcriptase Tyr181His mutation; assay type: functional, organism-based; details: Human immunodeficiency virus 1, 3B
[9] = test system: Human immunodeficiency virus 1; assay: Antiviral activity against HIV1 3B with reverse transcriptase Tyr181Ile mutation; assay type: functional, organism-based; details: Human immunodeficiency virus 1, 3B; how it was run: as §2
[10] = test system: Human immunodeficiency virus 1; assay: Antiviral activity against HIV1 3B with reverse transcriptase Leu100Ile mutation; assay type: functional, organism-based; details: Human immunodeficiency virus 1, 3B; how it was run: as §2
[11] = test system: Human immunodeficiency virus 1; assay: Antiviral activity against HIV1 3B with reverse transcriptase Tyr181Cys mutation; assay type: functional, organism-based; details: Human immunodeficiency virus 1, 3B; how it was run: as §2

SMILES	Ratio CC50/EC50 [1]	Activity (Influenza A virus)	EC50 [2] [µM]	IC50 [3] [µM]	IC50 [4] [µM]	CC50 [5] [µM]	EC50 [6] [µM]	EC50 [7] [µM]	EC50 [8] [µM]	EC50 [9] [µM]	Ki [4] [µM]	EC50 [10] [µM]	EC50 [11] [µM]
Cc1cccc(N2C(=O)CSC2C23CC4CC(CC(C4)C2)C3)n1 (stereo unspecified)	14	inactive	> 304	43	40	> 304	21						
O=C1CSC(C23CC4CC(CC(C4)C2)C3)N1c1ccncc1 (stereo unspecified)	<2.5	inactive	> 63			159	> 63						
O=C1CSC(C23CC4CC(CC(C4)C2)C3)N1CCN1CCOCC1 (stereo unspecified)	<3	inactive	> 57.1			140	> 57						
N#Cc1ccc(N2C(=O)CSC2C23CC4CC(CC(C4)C2)C3)cc1 (stereo unspecified)	<=1	inactive	> 295			≥ 295	> 295						
O=C1CSC(C23CC4CC(CC(C4)C2)C3)N1c1ccc(I)cc1 (stereo unspecified)	<=1	inactive	> 45			≥ 228	> 228						
COc1ccc(N2C(=O)CSC2C23CC4CC(CC(C4)C2)C3)cc1 (stereo unspecified)	<6	inactive	> 12			74	> 12						
Cc1cccnc1N1C(=O)CSC1C12CC3CC(CC(C3)C1)C2 (stereo unspecified)	<2.5	inactive	> 12			29	> 12						
O=C1CSC(C23CC4CC(CC(C4)C2)C3)N1c1ccc(F)cc1 (stereo unspecified)	<=1	inactive	> 302			≥ 302	> 302						
Cc1cc(C)nc(N2C(=O)CSC2C23CC4CC(CC(C4)C2)C3)c1 (stereo unspecified)	120		> 11.7	38	29	42	0.35						
O=C1CSC(C23CC4CC(CC(C4)C2)C3)N1c1cccnc1 (stereo unspecified)	<=3	inactive	> 63	≥ 636	≥ 636	105	≥ 32						
Cc1ccnc(N2C(=O)CSC2C23CC4CC(CC(C4)C2)C3)c1 (stereo unspecified)	>54	inactive	> 304	88	40	> 304	5.6						
O=C1CSC(C23CC4CC(CC(C4)C2)C3)N1CCN1CCCCC1 (stereo unspecified)	<4	inactive	> 11			44	> 11						
O=C1CSC(C23CC4CC(CC(C4)C2)C3)N1c1ccc(Br)cc1 (stereo unspecified)	<1	inactive	> 255			≥ 255	> 255						
Cc1cc(C)nc(N2C(=O)CSC2C)c1 (stereo unspecified)	>450		> 450	> 900	≥ 900	> 450	> 450						
O=C1CSC(C23CC4CC(CC(C4)C2)C3)N1c1ccc(Cl)c(C(F)(F)F)c1 (stereo unspecified)	<1	inactive	> 48			> 240	> 48						
O=C1CSC(C23CC4CC(CC(C4)C2)C3)N1c1ccc(Cl)cc1 (stereo unspecified)	<=5	inactive	> 57.5			≥ 287	> 57						
Cc1ccnc2c1NC(=O)c1cccnc1N2C1CC1 [NEVIRAPINE]			> 50			> 50							
CCN(CC)CCN1C(=O)CSC1C12CC3CC(CC(C3)C1)C2 (stereo unspecified)	7.2	inactive	> 59	481	475	56	7.7						
Cc1cc(C)nc(N2C(=O)CS[C@@H]2C23CC4CC(CC(C4)C2)C3)c1	198	inactive	> 12	20	19	35	0.178	1.5	> 12	> 12	12	2.3	8.2
CN(C)CCN1C(=O)CSC1C12CC3CC(CC(C3)C1)C2 (stereo unspecified)	1.9	inactive	> 65	> 648	> 648	125	65						
CCN(CC)CCCN1C(=O)CSC1C12CC3CC(CC(C3)C1)C2 (stereo unspecified)	3.1	inactive	> 57	> 571	> 571	89	28						
CN(C)CCCN1C(=O)CSC1C12CC3CC(CC(C3)C1)C2 (stereo unspecified)	4	inactive	> 62	> 620	≥ 620	122	31						
O=C1CSC(C23CC4CC(CC(C4)C2)C3)N1c1ccccn1 (stereo unspecified)	<1	inactive	> 318			> 318	> 318						
Cc1cc(C)nc(N2C(=O)CS[C@H]2C23CC4CC(CC(C4)C2)C3)c1	3.8	inactive	> 58	> 584	> 584	44	12						
O=c1[nH]cnc2c1ncn2[C@H]1CC[C@@H](CO)O1 [DIDANOSINE]	>54					> 250	4.6						
Cc1ccc(N2C(=O)CSC2C23CC4CC(CC(C4)C2)C3)nc1 (stereo unspecified)	<4.8	inactive	> 12.4			59	> 12						
